Data from the M2OR odorant receptor database.

biological target: T1, OR1A1 (Homo sapiens) (UniProt Q9P1Q5); details: stereoisomer not certain
T1 sequence (whole entry): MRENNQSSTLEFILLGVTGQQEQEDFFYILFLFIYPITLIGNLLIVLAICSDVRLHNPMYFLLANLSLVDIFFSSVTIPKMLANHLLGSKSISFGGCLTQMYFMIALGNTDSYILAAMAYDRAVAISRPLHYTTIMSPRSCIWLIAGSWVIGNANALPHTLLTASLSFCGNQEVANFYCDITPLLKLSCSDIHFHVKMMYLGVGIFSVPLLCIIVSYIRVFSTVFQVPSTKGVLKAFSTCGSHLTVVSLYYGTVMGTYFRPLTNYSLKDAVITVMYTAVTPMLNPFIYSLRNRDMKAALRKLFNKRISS
How it was run: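 Each entry records the cell line, G-protein, co-transfected protein and tags used. Methods varied with the source, often transient luciferase assays in mammalian cell lines. A receptor–molecule pair is called responsive (active) if the original authors judged its signal statistically different from baseline and non-responsive (inactive) otherwise.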

Structure (SMILES)	odorant receptor agonist call
CCCCCC=CCCC=O	active
CCCCCC(=O)CC(C)=O	active
CCCCCCC(=O)[O-].[H+]	inactive
CC(C)C12CCC(C)(CC1)O2	inactive
CCCCCCCC1CCCC(=O)O1 (configuration not stated)	inactive
CCc1cnccn1	inactive
CCC(C)c1nccnc1OC (configuration not stated)	inactive
COc1cc(C(=O)O)ccc1O	inactive
O=C1Cc2ccccc2O1	inactive
CC(C)=CCCC(C)CCO (configuration not stated)	active
CCCC(S)CCO (configuration not stated)	inactive
CCc1ccc(O)cc1	inactive
COCCC(C)(C)S	inactive
C=CC(C)=CCC=C(C)CCC=C(C)C	inactive
CCCCCCCCCO	inactive
COC(C=C(C)CCC=C(C)C)OC	inactive
CCC(=O)C(C)S (configuration not stated)	inactive
COC(=O)Cc1ccccc1C	active
OCC=Cc1ccccc1	inactive

Structure (SMILES)	odorant receptor agonist call
C=C1CCC2(C(C)C)CC12 (configuration not stated)	inactive
CC(=O)OCCc1ccccc1	active
CSCCC=O	inactive
CC1=CCC(C(C)C)C=C1 (configuration not stated)	inactive
CCCCCCCC1CCC(=O)O1 (configuration not stated)	inactive
CCc1cccc(O)c1	inactive
CCCCCCCCC=CC=O	inactive
CCOC(=O)C=Cc1ccccc1	inactive
C=C(C)c1ccc(C)cc1	inactive
CC(C)=CCCC(C)=CCCC(C)=CCO	inactive
CC=Cc1ccc(OC)cc1	active
CSCCCO	inactive
C=Cc1ccc(O)c(OC)c1	inactive
CC(=O)C1=NCCS1	inactive
CCc1nccnc1CC	inactive
CCCSSSC	inactive
O=C(O)CCc1ccccc1	inactive
CC=O	inactive
